Data taken from ChEMBL document CHEMBL3232919, “Imidazol-1-ylethylindazole voltage-gated sodium channel ligands are neuroprotective during optic neuritis in a mouse model of multiple sclerosis” (J Med Chem, 2014).

Columns and labels:
Rattus norvegicus [1] = organism: Rattus norvegicus; experiment: Neuroprotective activity in oxygen/glucose deprivation-induced Wistar rat hippocampal slice assessed as inhibition of cell death by measuring ATP level at 50 uM; assay type: functional
[2] = Displacement of [3H]sipatrigine from Wistar rat brain synaptosomes voltage-gated sodium channel by liquid scintillation counting; assay type: subcellular
Rattus norvegicus [3] = organism: Rattus norvegicus; settings: Wistar, 1 uM
Rattus norvegicus [4] = organism: Rattus norvegicus; experiment: Neuroprotective activity in oxygen/glucose deprivation-induced Wistar rat hippocampal slice assessed as inhibition of cell death by measuring ATP level at 30 uM normalized to tetrodotoxin; assay type: functional
[5] = Metabolic stability in rat liver microsomes assessed as drug turnover at 1 uM at 40 mins by LC-MS/MS analysis; assay type: ADME; settings: read-out: Drug metabolism
Outline: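 Compound at 1 μM was incubated (n=2) with pooled rat liver microsomes (0.25 mg protein/ml) at 37°C for 0 and 40 min. Reactions were stopped with acetonitrile containing an internal standard, and parent disappearance was measured by LC-MS/MS. Percentage turnover was taken from peak heights relative to the zero-time samples.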

Rattus norvegicus [6] = organism: Rattus norvegicus; experiment: Neuroprotective activity in oxygen/glucose deprivation-induced Wistar rat hippocampal slice assessed as inhibition of cell death by measuring ATP level; assay type: functional
Rattus norvegicus [7] = organism: Rattus norvegicus; experiment: Neuroprotective activity in oxygen/glucose deprivation-induced Wistar rat hippocampal slice assessed as inhibition of cell death by measuring ATP level at 3 uM; assay type: functional

| Structure (SMILES) | inhibition at 50 µM (Rattus norvegicus [1]) [%] | IC50 [2] [µM] | also measured |
| --- | --- | --- | --- |
| CC(C)(C)OC(=O)NCc1noc(-c2nn(Cc3ccc(-n4cccn4)cc3)c3ccccc23)n1 | 20 | 617 |  |
| NCc1noc(-c2c3ccccc3nn2Cc2ccccc2)n1 | 57 |  |  |
| CC(C)(C)OC(=O)NCc1noc(-c2nn(CCn3ccnc3)c3ccccc23)n1 | 56 | 7.4 |  |
| CC(C)(C)c1ccc(S(=O)(=O)NCc2noc(-c3nn(CCn4ccnc4)c4ccccc34)n2)cc1 | 16 | 4.4 |  |
| COc1cccc(C(=O)NCc2noc(-c3nn(CCn4ccnc4)c4ccccc34)n2)c1OC | 69 | 7.1 |  |
| NC1=N[C@H](O)[C@H]2[C@H]3O[C@]4(O)O[C@@H]([C@@H](O)[C@@]2(N1)[C@@H]4O)[C@]3(O)CO |  |  | inhibition (Rattus norvegicus [3]): 100% |
| NCc1noc(-c2c3ccccc3nn2Cc2ccccn2)n1 | 25 | > 10000 |  |
| O=S(=O)(NCc1noc(-c2nn(CCn3ccnc3)c3ccccc23)n1)c1ccc(Cl)cc1 | 21 | 10 |  |
| Cc1ccccc1C(=O)NCc1noc(-c2c3ccccc3nn2CCn2ccnc2)n1 | 62 | 2.9 |  |
| Cc1oncc1Cn1nc(-c2nc(CNC(=O)c3ccccc3)no2)c2ccccc21 | 19 | > 2000 |  |
| Cc1oncc1Cn1nc(-c2nc(CN)no2)c2ccccc21 | 19 | 15 |  |
| COc1cccc(C(=O)NCc2noc(-c3c4ccccc4nn3CCn3ccnc3)n2)c1 | 63 | 5 |  |
| CC(C)(C)OC(=O)NCc1noc(-c2nn(-c3ccccn3)c3ccccc23)n1 | 18 | 74 |  |
| Cc1ccccc1S(=O)(=O)NCc1noc(-c2nn(CCn3ccnc3)c3ccccc23)n1 | 57 | 4.9 |  |
| Nc1nnc(-c2cccc(Cl)c2Cl)c(N)n1 [LAMOTRIGINE] |  |  | inhibition (INH) (Rattus norvegicus [4]): 33% |
| CC(=O)Nc1ccc(S(=O)(=O)NCc2noc(-c3c4ccccc4nn3CCn3ccnc3)n2)cc1 | 25 | 17 | metabolised at 40 min, 1 µM [5]: 54% |
| O=C(NCc1noc(-c2c3ccccc3nn2CCn2ccnc2)n1)c1ccc(Cl)cc1 | 42 | 2.2 |  |
| NCc1noc(-c2c3ccccc3nn2CCn2ccnc2)n1 | 8 | 14 | metabolised at 40 min, 1 µM [5]: 57% |
| CC(C)(C)OC(=O)NCc1noc(-c2c3ccccc3nn2Cc2ccccn2)n1 | 42 | 23 |  |
| O=C(NCc1noc(-c2nn(CCn3ccnc3)c3ccccc23)n1)c1cccc2[nH]ccc12 | 52 | 13 |  |
| NCc1noc(-c2nn(Cc3ccc(-n4cccn4)cc3)c3ccccc23)n1 | 26 | 6.2 |  |
| CC(C)(C)OC(=O)NCc1noc(-c2c3ccccc3nn2CCc2cccs2)n1 | 1 | 166 |  |
| CC(C)(C)c1ccc(C(=O)NCc2noc(-c3nn(CCn4ccnc4)c4ccccc34)n2)cc1 | 40 | 1.2 |  |
| O=S(=O)(NCc1noc(-c2c3ccccc3nn2CCn2ccnc2)n1)c1ccccc1 | 38 | 1.7 | EC50 (Rattus norvegicus [6]): 29.5 µM; metabolised at 40 min, 1 µM [5]: 97% |
| Cc1cc(C(=O)NCc2noc(-c3c4ccccc4nn3CCn3ccnc3)n2)ccc1[N+](=O)[O-] | 43 | 1.7 |  |

| Structure (SMILES) | inhibition at 50 µM (Rattus norvegicus [1]) [%] | IC50 [2] [µM] | also measured |
| --- | --- | --- | --- |
| O=C(NCc1noc(-c2c3ccccc3nn2CCn2ccnc2)n1)c1ccc(OC(F)(F)F)cc1 | 31 | 0.7 |  |
| NCc1noc(-c2nn(Cc3ccc4c(c3)OCO4)c3ccccc23)n1 | 44 | 2.1 |  |
| NCc1noc(-c2c3ccccc3nn2CCc2cccs2)n1 | 36 | 0.6 |  |
| CC(=O)Nc1ccc(C(=O)NCc2noc(-c3c4ccccc4nn3CCn3ccnc3)n2)cc1 | -14 | 59 | metabolised at 40 min, 1 µM [5]: 45% |
| O=C(NCc1noc(-c2c3ccccc3nn2CCn2ccnc2)n1)c1cccc(F)c1F | 2 | 3.6 |  |
| O=C(NCc1noc(-c2c3ccccc3nn2Cc2ccccn2)n1)c1ccccc1 | 58 | 41 |  |
| COc1cccc(S(=O)(=O)NCc2noc(-c3nn(CCn4ccnc4)c4ccccc34)n2)c1OC | 37 | > 500 |  |
| COc1ccc(C(=O)NCc2noc(-c3nn(CCn4ccnc4)c4ccccc34)n2)c(OC)c1OC | 37 | 5.3 |  |
| O=C(NCc1noc(-c2c3ccccc3nn2CCn2ccnc2)n1)c1ccc2c(c1)OCO2 | 27 | 5 |  |
| COc1cccc(C(=O)NCc2noc(-c3c4ccccc4nn3CCn3ccnc3)n2)c1OC | 88 | 5.8 | EC50 (Rattus norvegicus [6]): 12.3 µM |
| COc1ccccc1C(=O)NCc1noc(-c2c3ccccc3nn2CCn2ccnc2)n1 | 54 | 7.1 |  |
| NCc1noc(-c2nn(-c3ccccn3)c3ccccc23)n1 | -11 | 32 |  |
| NCc1noc(-c2nn(Cc3ccccc3)c3ccccc23)n1 |  |  | EC50 (Rattus norvegicus [6]): 35 µM |
| COc1ccc(C(=O)NCc2noc(-c3c4ccccc4nn3CCn3ccnc3)n2)cc1 | 55 | 6.2 |  |
| Cc1oncc1Cn1nc(-c2nc(CNC(=O)OC(C)(C)C)no2)c2ccccc21 | 39 | 339 |  |
| Cc1cccc(C(=O)NCc2noc(-c3c4ccccc4nn3CCn3ccnc3)n2)c1 | 41 | 2.5 |  |
| O=S(=O)(NCc1noc(-c2nn(CCn3ccnc3)c3ccccc23)n1)c1ccc(OC(F)(F)F)cc1 | 0 | 4.9 |  |
| CN1CCN(c2ncc(-c3cc(Cl)cc(Cl)c3Cl)c(N)n2)CC1 [SIPATRIGINE] |  |  | inhibition at 3 µM (Rattus norvegicus [7]): 93% |
| CC(C)(C)OC(=O)NCc1noc(-c2c3ccccc3nn2CCn2ccnc2)n1 | 35 | 15.5 | metabolised at 40 min, 1 µM [5]: 70% |
| CC(C)(C)OC(=O)NCc1noc(-c2nn(Cc3ccc4c(c3)OCO4)c3ccccc23)n1 | -3 | 6 |  |
| NCc1noc(-c2nn(CCn3ccnc3)c3ccccc23)n1 | -2 | 148 |  |
| O=S(=O)(NCc1noc(-c2nn(CCn3ccnc3)c3ccccc23)n1)c1cccc(C(F)(F)F)c1 | 38 | 2.1 |  |
| O=C(NCc1noc(-c2c3ccccc3nn2CCc2cccs2)n1)c1ccccc1 | -2 | > 1000 |  |
| O=C(NCc1noc(-c2c3ccccc3nn2CCn2ccnc2)n1)c1ccc2ccccc2c1 | 22 | 0.4 |  |
| O=C(NCc1noc(-c2nn(CCn3ccnc3)c3ccccc23)n1)c1cccc(OC(F)(F)F)c1 | 37 | 1.5 | metabolised at 40 min, 1 µM [5]: 78% |
